# Source: ChEMBL document CHEMBL1125291, “New 8-(trifluoromethyl)-substituted quinolones. The benefits of the 8-fluoro group with reduced phototoxic risk” (1992)
# “And” between values parts separate entries of the source, which are not always exact repeats. Equal values may be shown once.
# How the values were obtained:
# [1] = test system: Streptococcus pyogenes; assay: In vivo efficacy (orally) against Streptococcus pyogenes C-203 in mouse protection test; type: functional
# How it was run: (§1)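 Acute lethal systemic infections in female Charles River CD-1 mice. A single dose was given at challenge, orally by gavage or by subcutaneous injection. PD50 (median protective dose, mg/kg) was determined.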
# [2] = species: Mus musculus; assay: Dose required to induce phototoxic reaction in 50% of mice by probit method at different dosage forms.; type: functional
# [3] = species: Mus musculus; assay: Dose which has no effect to induce phototoxic reaction in 50% of mice by probit method.; type: functional
# [4] = Number of mice which show positive phototoxic reaction in 5 mice at peroral dose; type: functional, Mus musculus
# How it was run: (§2)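 Depilated female CD-1 mice got a single oral (gavage) or subcutaneous dose, then UVA (320–400 nm) exposure for 3 h starting 1 h post-dose. This was repeated for up to 4 consecutive days. Initial doses were 30, 100 and 300 mg/kg. PTD50 was derived by probit. First day of positive reaction and no-effect dose were taken from the raw data.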
# [5] = test system: Escherichia coli; assay: Minimum inhibitory concentration (MIC) against gram negative bacteria Escherichia coli H-560.; type: functional
# How it was run: (§3)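 MICs were determined by standard broth microtitration against 11 Gram-positive and Gram-negative organisms, in µg/mL. Values come from duplicate or triplicate experiments and are accurate to ±50%.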
# [6] = test system: Enterococcus faecalis; assay: Minimum inhibitory concentration (MIC) against gram positive bacteria Streptococcus faecalis MGH-2.; type: functional; how it was run: as §3
# [7] = test system: Mus musculus; assay: Dose required to induce phototoxic reaction in 50% of mice by […] reactions at different dosage forms after sc administration; type: functional
# How it was run: (§4)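 Phototoxic skin reaction test in depilated female CD-1 mice. A single oral dose (gavage) or subcutaneous dose was given, followed 1 h later by 3 h of UVA exposure (320–400 nm). The regimen was repeated for up to 4 consecutive days, with initial doses of 30, 100 and 300 mg/kg. PTD50 was derived by the probit method. The first day of positive reaction and the no-effect dose were taken from the raw data.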
# [8] = Minimum inhibitory concentration (MIC) against gram negative bacteria Prot. rettgeri M-1771.; type: functional, Providencia rettgeri; how it was run: as §3
# [9] = test system: Mus musculus; assay: Days of the first positive reaction in […] mice after sc administration; type: functional; how it was run: as §4
# [10] = test system: Mus musculus; assay: (§5) Maximum tolerance dose was measured for phototoxic skin reaction by sc administration; type: functional; how it was run: as §2
# [11] = test system: Streptococcus pneumoniae; assay: Minimum inhibitory concentration (MIC) against gram positive bacteria Streptococcus pneumoniae SV-1.; type: functional; how it was run: as §3
# [12] = test system: Pseudomonas aeruginosa; assay: In vivo efficacy (s.c.) against Pseudomonas aeruginosa in mouse protection test; type: functional; how it was run: as §1
# [13] = test system: Pseudomonas aeruginosa; assay: In vivo efficacy (orally) against Pseudomonas aeruginosa in mouse protection test; type: functional; how it was run: as §1
# [14] = test system: Streptococcus pyogenes; assay: In vivo efficacy (s.c.) against Streptococcus pyogenes C-203 in mouse protection test; type: functional; how it was run: as §1
# [15] = test system: Staphylococcus aureus; assay: Minimum inhibitory concentration (MIC) against gram positive bacteria Staphylococcus aureus UC-76.; type: functional; how it was run: as §3
# [16] = test system: Klebsiella pneumoniae; assay: Minimum inhibitory concentration (MIC) against gram negative bacteria Klebsiella pneumoniae MGH-2.; type: functional; how it was run: as §3
# [17] = test system: Pseudomonas aeruginosa; assay: Minimum inhibitory concentration (MIC) against gram negative bacteria Pseudomonas aeruginosa UI-18.; type: functional; how it was run: as §3
# [18] = test system: Escherichia coli; assay: In vivo efficacy in mouse protection test in Escherichia coli Vogel dose administered orally by gavage.; type: functional; how it was run: as §1
# [19] = test system: Mus musculus; assay: Maximum tolerance dose was measured for phototoxic skin reaction by po administration; type: functional
# [20] = test system: Streptococcus pyogenes; assay: Minimum inhibitory concentration (MIC) against gram positive bacteria Streptococcus pyogenes C-203.; type: functional; how it was run: as §3
# [21] = test system: Escherichia coli; assay: In vivo efficacy in mouse protection test in Escherichia coli Vogel administered by subcutaneous injection.; type: functional; how it was run: as §1
# [22] = test system: Streptococcus pneumoniae; assay: In vivo efficacy (orally) against Streptococcus pneumoniae SV-1 in mouse protection test; type: functional; how it was run: as §1
# [23] = test system: Mus musculus; assay: as §5; type: functional; how it was run: as §2; remark: listed apart in the source
# [24] = Number of mice which show positive phototoxic reaction in 5 mice at subcutaneous dose; type: functional, Mus musculus; how it was run: as §2
# [25] = test system: Escherichia coli; assay: Minimum inhibitory concentration (MIC) against gram negative bacteria Escherichia coli Vogel.; type: functional; how it was run: as §3
# [26] = test system: Mus musculus; assay: Compound's dose which has no effect to induce phototoxic reaction in 50% of mice by […] reactions after sc administration; type: functional; how it was run: as §4
# [27] = test system: Streptococcus pneumoniae; assay: In vivo efficacy (s.c.) against Streptococcus pneumoniae SV-1 in mouse protection test; type: functional; how it was run: as §1
# [28] = test system: Staphylococcus aureus; assay: Minimum inhibitory concentration (MIC) against gram positive bacteria Staphylococcus aureus H-228.; type: functional; how it was run: as §3
# [29] = Escherichia coli, read-out: MIC
# [30] = Staphylococcus aureus, read-out: MIC
structure (smiles),measurement,setting,value
O=C(O)c1cn(C2CC2)c2cc(N3CCNCC3)c(F)cc2c1=O [CIPROFLOXACIN],PD50,[1],180 mg/kg
same,ED50,"[1]; Streptococcus pyogenes, po, read-out: PD50",180 mg/kg
same,PTD50,[2],>300 mg kg-1 and 172
same,No effect dose,[3],300 mg kg-1 and 100
same,No. of pos rxns,[4],0
same,MIC,[5],0.025 µg/mL
same,MIC,[5]; [29],0.025 µg/mL
same,MIC,[6],1.6 µg/mL
same,MIC,"[6]; Enterococcus faecalis, read-out: MIC",1.6 µg/mL
same,PTD50,[7],172 mg/kg
same,MIC,[8],0.1 µg/mL
same,MIC,"[8]; Providencia rettgeri, read-out: MIC",0.1 µg/mL
same,Day of first positve reaction,[9],2
same,MTD,[10],100 mg/kg
same,MIC,[11],0.8 µg/mL
same,MIC,"[11]; Streptococcus pneumoniae, read-out: MIC",0.8 µg/mL
same,PD50,[12],5 mg/kg
same,ED50,"[12]; Pseudomonas aeruginosa, sc, read-out: PD50",5 mg/kg
same,PD50,[13],25 mg/kg
same,ED50,"[13]; Pseudomonas aeruginosa, po, read-out: PD50",25 mg/kg
same,PD50,[14],19 mg/kg
same,ED50,"[14]; Streptococcus pyogenes, sc, read-out: PD50",19 mg/kg
same,MIC,[15],0.1 µg/mL
same,MIC,[15]; [30],0.1 µg/mL
same,MIC,[16],0.05 µg/mL
same,MIC,"[16]; Klebsiella pneumoniae, read-out: MIC",0.05 µg/mL
same,MIC,[17],0.2 µg/mL
same,MIC,"[17]; Pseudomonas aeruginosa, read-out: MIC",0.2 µg/mL
same,PD50,[18],1.2 mg/kg
same,ED50,"[18]; Escherichia coli, po, read-out: PD50",1.2 mg/kg
same,MTD,[19],300 mg/kg
same,MIC,[20],0.4 µg/mL
same,MIC,"[20]; Streptococcus pyogenes, read-out: MIC",0.4 µg/mL
same,PD50,[21],0.25 mg/kg
same,ED50,"[21]; Escherichia coli, sc, read-out: PD50",0.25 mg/kg
same,PD50,[22],260 mg/kg
same,ED50,"[22]; Streptococcus pneumoniae, po, read-out: PD50",260 mg/kg
same,MTD,[23],100 mg/kg
same,No. of pos rxns,[24],5
same,MIC,[25],0.025 µg/mL
same,MIC,[25]; [29],0.025 µg/mL
same,No effect dose,[26],100 mg/kg
same,PD50,[27],29 mg/kg
same,ED50,"[27]; Streptococcus pneumoniae, sc, read-out: PD50",29 mg/kg
same,MIC,[28],1.6 µg/mL
same,MIC,[28]; [30],1.6 µg/mL
